Shown are actives, neighbours in structure and some others; about 4.9% of the full set was active somewhere.
NF-kB expr up: compounds increasing NF-kB expression in human neuronal cells. NF-kB reporter expression; active compounds read high. AID 1239. fold change at 12.5 µM. hit rate 1.6% among 190,000; in the data active means fold change above about 3.3
STAT3 inh: reduces IL-6 driven STAT3 reporter signal; U3A cells, IL-6 STAT3-luciferase reporter, luminescence; host cell line lacks STAT1; inhibition, % at 5.5 µM; hit rate 0.89% among 190,000; AID 862;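 active means inhibition above the mean inhibition across all screened compounds plus 3 SD, cut at about 44% in these data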
STAT1 blocker: inhibitors of IFN-gamma induced STAT1 signaling; inhibition, % at 5.5 µM; hit rate 0.35% among 200,000; NIH 3T3 STAT1-luciferase reporter, luminescence;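 active means inhibition above a set limit, the mean inhibition across all tested compounds plus 3 SD, cut at about 34% in these data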
STAT3 activator: activators of IL-6 induced STAT3 signaling | U3A cells, IL-6 STAT3-luciferase reporter, luminescence; 100% = signal with IL-6 EC80 alone | activation (% of control), % at 5.6 µM | hit rate 0.91% among 190,000 | AID 871;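 active means activation above the screen-wide mean of compound activation plus 3 SD, cut at about 130% in these data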
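Material: human U3A cells carrying STAT3-luciferase construct. Measured by: reporter luminescence signal. Timing: compound 1 h, then IL-6 6 h at 37 °C.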
APP 5'UTR act: APP 5'UTR luciferase reporter activation; hit rate 1% among 190,000; SH-SY5Y APP 5'UTR luciferase reporter, luminescence; zero percent = DMSO vehicle wells; activation, % at 2 µM;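 active means activation above a set limit, based on mean plus 3 SD of controls, cut at about 140% in these data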
STAT1 act: activators of IFN-gamma induced STAT1 signaling; NIH 3T3 STAT1-luciferase reporter, luminescence; 100% = IFN-gamma alone, no compound; activation (% of control), % at 5.5 µM; hit rate 2.6% among 200,000; AID 932;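 active means activation above the screen-wide mean activation plus 3 SD, cut at about 130% in these data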
A number is an active result; - = inactive; . = no result shown.

SMILES | NF-kB expr up | STAT3 inh | STAT1 blocker | STAT3 activator | APP 5'UTR act | STAT1 act
CCOc1ccc2nc(NC(=O)NC3CCCCC3)sc2c1 | - | - | - | - | - | -
O=C(c1cn(-c2ccccc2)nc1-c1ccc(F)cc1)N1CCCCC1 | - | - | - | - | - | -
CCN(CC)c1ccc(/C=N/N2CCOCC2)c(O)c1 | - | - | - | - | - | 142.0
Cc1ccc(-n2nc(C)c3c2OC(N)=C(C#N)C3c2ccccc2F)cc1 (configuration not stated) | - | - | - | 146 | - | -
CCc1cc(C(=O)Nc2ccc(C)cc2Br)cs1 | 5.83 | - | - | 143.7 | - | 136.6
O=C(COc1ccc(Br)cc1Cl)NC1CCCCC1 | 3.5 | - | - | - | - | 138
COc1cc(NC(=O)C/C(C)=N/NC(=O)c2cccs2)c(OC)cc1Cl | - | - | - | - | 171 | 139
COC(=O)C(C)n1cnc2c(cnn2-c2ccc(Cl)cc2)c1=O (configuration not stated) | - | - | - | - | - | 129.1
O=C(Nc1ccccc1F)c1ccco1 | - | - | - | - | - | -
CC(=O)NCCNC(=O)c1ccc(CSc2ccc(Cl)cc2)cc1 | - | - | - | - | 147 | 142
CC(C)c1ccc(C2=C(O)c3ccccc3C(=O)C2=O)cc1 | - | - | - | - | - | -
O=C(Nc1ccc(CN2CCOCC2)cc1)c1cccc(F)c1 | - | - | - | - | - | 133
Cc1ccc(C(=O)NC2CCCCC2)cc1 | - | - | - | - | - | 139
COc1ccccc1NC(=O)c1ccc(Cl)c(S(=O)(=O)N2CCOCC2)c1 | - | - | - | - | - | -
O=C(N/N=C/c1cccc(Oc2ccccc2)c1)c1cc[n+]([O-])cc1 | - | - | - | - | - | -
COCCNc1nc(C)c(C(C)=O)s1 | - | - | - | - | - | -
COc1ccc(NC(=O)C2CCN(C(=O)Cc3ccccc3)CC2)c(OC)c1 | - | - | - | - | - | -
Cc1ccc(NC(=S)N2CCCC(c3nc4ccccc4[nH]3)C2)cc1 (configuration not stated) | - | - | - | - | - | -
COC(=O)c1ccccc1NC(=O)c1noc2c1CCCC2 | - | - | - | - | - | -
CN(C)/C=C1/C(=O)N(c2ccc([N+](=O)[O-])cc2)N=C1c1ccccc1 | - | - | - | - | - | 144
CCCN(CC(=O)Nc1cc(Cl)cc(Cl)c1)CC(=O)Nc1ccc(F)c(F)c1F | - | - | - | - | - | -
C/C(=N\NC(=O)c1ccc(CN2CCOCC2)cc1)c1ccc(NC(=O)c2ccccc2)cc1 | - | - | - | - | - | 131
CSc1ccccc1NC(=O)C(=O)c1c[nH]c2ccccc12 | - | - | - | - | - | 148.6
CCOc1cc(C2NC(=O)NC(C)=C2C(=O)OCc2ccccc2)ccc1O (configuration not stated) | - | - | - | - | - | -
Cc1ccc2sc(NC(=O)CSc3nc(C)cc(C)c3C#N)nc2c1 | 6.54 | - | - | - | - | -
SMILES | NF-kB expr up | STAT3 inh | STAT1 blocker | STAT3 activator | APP 5'UTR act | STAT1 act
CCOC(=O)C1=C(N)Oc2c(oc(CO)cc2=O)C1c1ccccc1 (configuration not stated) | - | - | - | - | - | -
CN(C)c1ccc(C(=O)N2CC(=O)N(CCc3ccccc3)C(=O)C2)cc1 | - | - | - | - | - | -
C=CS(=O)(=O)c1sc(Cl)c(N2CCOCC2)c1[N+](=O)[O-] | - | - | - | - | - | 128.7
OC(CON=C1c2ccccc2-c2ccccc21)CN1CCNCC1 (configuration not stated) | - | - | - | - | - | -
S=c1nc(-c2ccc(Br)cc2)oc2c1CCCC2 | - | - | - | - | - | -
O=c1c(-c2cc3ccccc3o2)[n+]([O-])c2ccccc2n1OCc1ccccn1 | - | - | - | - | - | 142
COc1cccc(C(=O)CC(=O)C(=O)Nc2cc(Cl)c(OC)cc2OC)c1 | - | - | - | - | - | -
CN1C(=O)/C(=C\C=C2/CCCN2C)N(C)C1=S | 5.7 | - | - | - | - | -
COc1cc([N+](=O)[O-])ccc1NC(=O)Nc1ccc2c(c1)OCCO2 | - | - | - | - | - | -
